Test results from ChEMBL document CHEMBL3102835, “Dimeric unnatural polyproline-rich peptides with enhanced antibacterial activity” (Bioorg Med Chem Lett, 2014).
In brackets after ≈: the same amount, converted by molar mass.

Legend:
[1] = test system: Staphylococcus aureus; assay: Antibacterial activity against Staphylococcus aureus by broth microdilution method; format: functional
Method in brief: (§1)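 Broth microdilution. E. coli ATCC 25922 or S. aureus ATCC 25923 grown to mid-exponential phase in TSB at 37 °C, 200 rpm. MIC taken as the lowest concentration with no growth.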

[2] = test system: Escherichia coli; assay: Drug uptake in Escherichia coli ATCC 25922 assessed as increase in cellular fluorescence at 10 uM after 6 hrs by confocal microscopic analysis; format: ADME, organism-based; details: in vivo
Method in brief: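 E. coli ATCC 25922 grown to mid-exponential phase in MHB at 37 °C, pelleted and resuspended in fresh MHB. Exposed to 10 µM fluorescein-labelled peptide or buffer for 10 min, 1 h or 6 h at 37 °C. Cells washed in PBS, fixed in 10% formalin, stained with 1 µM Hoechst, mounted on poly-lysine coverslips. Confocal imaging at equal laser intensity.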

[3] = test system: Escherichia coli; assay: Antibacterial activity against Escherichia coli by broth microdilution method; format: functional; method in brief: as §1
[4] = test system: Escherichia coli; assay: Antibacterial activity against Escherichia coli ATCC 25922 assessed as release of beta-galactosidase at 20 µM after 1 hr relative to control
[5] = test system: Escherichia coli; assay: Antibacterial activity against Escherichia coli ATCC 25922 assessed as release of beta-galactosidase at 5 times MIC after 1 hr relative to control; format: functional
[6] = test system: Escherichia coli; assay: Antibacterial activity against Escherichia coli ATCC 25922 assessed as release of beta-galactosidase after 1 hr relative to control; format: functional
Method in brief: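 Cells washed twice in TSB, then exposed to peptide at 1× or 5× MIC for 1 h at 37 °C. Supernatant collected by cold centrifugation and mixed with ONPG. Release expressed versus buffer control.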

[7] = Toxicity in human RBC assessed as hemolysis by measuring hemoglobin release at 1 uM after 1 hr; format: cell-based; details: erythrocyte
Method in brief: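 Fresh human RBCs from healthy volunteers, washed three times in PBS pH 7.4 and used as an 8% (v/v) suspension. Mixed with two-fold serial peptide dilutions and incubated 1 h at 37 °C. Positive controls were melittin and 1% Triton X-100.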

For `CC(C)COC1C[C@@H](C(=O)N2CC(OCCCNC(=N)N)C[C@H]2C(=O)N2CC(OCCCNC(=N)N)C[C@H]2C(=O)N2CC(OCC(C)C)C[C@H]2C(=O)N2CC(OCCCNC(=N)N)C[C@H]2C(=O)N2CC(OCCCNC(=N)N)C[C@H]2C(=O)N2CC(OCC(C)C)C[C@H]2C(=O)N2CC(OCCCNC(=N)N)C[C@H]2C(=O)N2CC(OCCCNC(=N)N)C[C@H]2C(=O)N2C[C@@H](OCC(C)C)CC2C(N)=O)N(C(=O)CNC(=O)c2ccc(-c3c4ccc(=O)cc-4oc4cc(O)ccc34)c(C(=O)O)c2)C1` (stereo not given in full), the MIC [1] was 60 µM (≈ 143 µg/mL), the Drug uptake [2] was “Active” and the MIC [3] was 60 µM (≈ 143 µg/mL). For the same molecule, the “fold change (FC)” value [4] was 3.

For `CC(=O)NCC(=O)N(CCCCC(=O)NCC(=O)N1CC(OCC(C)C)C[C@H]1C(=O)N1CC(OCCCNC(=N)N)C[C@H]1C(=O)N1CC(OCCCNC(=N)N)C[C@H]1C(=O)N1CC(OCC(C)C)C[C@H]1C(=O)N1CC(OCCCNC(=N)N)C[C@H]1C(=O)N1CC(OCCCNC(=N)N)C[C@H]1C(=O)N1CC(OCC(C)C)C[C@H]1C(=O)N1CC(OCCCNC(=N)N)C[C@H]1C(=O)N1CC(OCCCNC(=N)N)C[C@H]1C(=O)N1CC(OCC(C)C)C[C@H]1C(N)=O)CCCCC(=O)NCC(=O)N1CC(OCC(C)C)C[C@H]1C(=O)N1CC(OCCCNC(=N)N)C[C@H]1C(=O)N1CC(OCCCNC(=N)N)C[C@H]1C(=O)N1CC(OCC(C)C)C[C@H]1C(=O)N1CC(OCCCNC(=N)N)C[C@H]1C(=O)N1CC(OCCCNC(=N)N)C[C@H]1C(=O)N1CC(OCC(C)C)C[C@H]1C(=O)N1CC(OCCCNC(=N)N)C[C@H]1C(=O)N1CC(OCCCNC(=N)N)C[C@H]1C(=O)N1CC(OCC(C)C)C[C@H]1C(N)=O` (stereo not given in full), the MIC [1] was 2 µM (≈ 8.66 µg/mL) and the MIC [3] was 1 µM (≈ 4.33 µg/mL).

In the case of `CC(=O)NCC(=O)N(CCCCC(=O)NCCC(=O)N1CC(OCC(C)C)C[C@H]1C(=O)N1CC(OCCCNC(=N)N)C[C@H]1C(=O)N1CC(OCCCNC(=N)N)C[C@H]1C(=O)N1CC(OCC(C)C)C[C@H]1C(=O)N1CC(OCCCNC(=N)N)C[C@H]1C(=O)N1CC(OCCCNC(=N)N)C[C@H]1C(=O)N1CC(OCC(C)C)C[C@H]1C(=O)N1CC(OCCCNC(=N)N)C[C@H]1C(=O)N1CC(OCCCNC(=N)N)C[C@H]1C(=O)N1CC(OCC(C)C)C[C@H]1C(N)=O)CCCCC(=O)NCCC(=O)N1CC(OCC(C)C)C[C@H]1C(=O)N1CC(OCCCNC(=N)N)C[C@H]1C(=O)N1CC(OCCCNC(=N)N)C[C@H]1C(=O)N1CC(OCC(C)C)C[C@H]1C(=O)N1CC(OCCCNC(=N)N)C[C@H]1C(=O)N1CC(OCCCNC(=N)N)C[C@H]1C(=O)N1CC(OCC(C)C)C[C@H]1C(=O)N1CC(OCCCNC(=N)N)C[C@H]1C(=O)N1CC(OCCCNC(=N)N)C[C@H]1C(=O)N1CC(OCC(C)C)C[C@H]1C(N)=O` (stereo not given in full), the MIC [1] is reported as 8 µM (≈ 34.9 µg/mL) and the MIC [3] is reported as 4 µM (≈ 17.4 µg/mL).

`CC(=O)NCC(=O)N(CCCCC(=O)NCCCC(=O)N1CC(OCC(C)C)C[C@H]1C(=O)N1CC(OCCCNC(=N)N)C[C@H]1C(=O)N1CC(OCCCNC(=N)N)C[C@H]1C(=O)N1CC(OCC(C)C)C[C@H]1C(=O)N1CC(OCCCNC(=N)N)C[C@H]1C(=O)N1CC(OCCCNC(=N)N)C[C@H]1C(=O)N1CC(OCC(C)C)C[C@H]1C(=O)N1CC(OCCCNC(=N)N)C[C@H]1C(=O)N1CC(OCCCNC(=N)N)C[C@H]1C(=O)N1CC(OCC(C)C)C[C@H]1C(N)=O)CCCCC(=O)NCCCC(=O)N1CC(OCC(C)C)C[C@H]1C(=O)N1CC(OCCCNC(=N)N)C[C@H]1C(=O)N1CC(OCCCNC(=N)N)C[C@H]1C(=O)N1CC(OCC(C)C)C[C@H]1C(=O)N1CC(OCCCNC(=N)N)C[C@H]1C(=O)N1CC(OCCCNC(=N)N)C[C@H]1C(=O)N1CC(OCC(C)C)C[C@H]1C(=O)N1CC(OCCCNC(=N)N)C[C@H]1C(=O)N1CC(OCCCNC(=N)N)C[C@H]1C(=O)N1CC(OCC(C)C)C[C@H]1C(N)=O` (stereo not given in full) showed an MIC [1] of 4 µM (≈ 17.5 µg/mL) and an MIC [3] of 1 µM (≈ 4.39 µg/mL).

For `CC(C)COC1C[C@@H](C(=O)N2CC(OCCCNC(=N)N)C[C@H]2C(=O)N2CC(OCCCNC(=N)N)C[C@H]2C(=O)N2CC(OCC(C)C)C[C@H]2C(=O)N2CC(OCCCNC(=N)N)C[C@H]2C(=O)N2CC(OCCCNC(=N)N)C[C@H]2C(=O)N2CC(OCC(C)C)C[C@H]2C(=O)N2CC(OCCCNC(=N)N)C[C@H]2C(=O)N2CC(OCCCNC(=N)N)C[C@H]2C(=O)N2CC(OCC(C)C)C[C@H]2C(=O)N2CC(OCCCNC(=N)N)C[C@H]2C(=O)N2CC(OCCCNC(=N)N)C[C@H]2C(=O)N2CC(OCC(C)C)C[C@H]2C(N)=O)N(C(=O)CNC(=O)c2ccc(-c3c4ccc(=O)cc-4oc4cc(O)ccc34)c(C(=O)O)c2)C1` (stereo not given in full), the MIC [1] was 12 µM (≈ 35.7 µg/mL), the MIC [3] was 4 µM (≈ 11.9 µg/mL) and the “fold change (FC)” value [5] was 3.

With `CC[C@H](C)[C@H](NC(=O)CN)C(=O)NCC(=O)N[C@@H](C)C(=O)N[C@H](C(=O)N[C@@H](CC(C)C)C(=O)N[C@@H](CCCCN)C(=O)N[C@H](C(=O)N[C@@H](CC(C)C)C(=O)N[C@H](C(=O)N[C@H](C(=O)NCC(=O)N[C@@H](CC(C)C)C(=O)N1CCC[C@H]1C(=O)N[C@@H](C)C(=O)N[C@@H](CC(C)C)C(=O)N[C@H](C(=O)N[C@@H](CO)C(=O)N[C@@H](Cc1c[nH]c2ccccc12)C(=O)N[C@H](C(=O)N[C@@H](CCCCN)C(=O)N[C@@H](CCCNC(=N)N)C(=O)N[C@@H](CCCCN)C(=O)N[C@@H](CCCNC(=N)N)C(=O)N[C@@H](CCC(N)=O)C(=O)N[C@@H](CCC(N)=O)C(N)=O)[C@@H](C)CC)[C@@H](C)CC)[C@@H](C)O)[C@@H](C)O)C(C)C)C(C)C` [MELITTIN] the “fold change (FC)” value [6] was 8 and the Activity [7] was “Toxic”.
